Series [1] can be described thus: Cytotoxicity against human MDA-MB-DYT2 cells after 4 days by MTS/cell proliferation assay. Type of series: functional, cell-based. The following applies: 96 h. A digest of the protocol: (§1)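 Cells seeded in 96-well plates and dosed next day with 10 concentrations in 3-fold serial dilution, in duplicate. Incubated 4 days at 37 °C/5% CO2. Viability read by MTS or CellTiter-Glo luminescence. IC50 from four-parameter logistic fit.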

A further series relates to NCI-N87. As to the kind of experiment: Cytotoxicity against human NCI-N87 cells after 4 days by MTS/cell proliferation assay. To be noted: NCI-N87, 96 h. Type of series: functional, cell-based. A digest of the protocol:
as §1

A short description of series [2]: 1-Octanol-buffer partition coefficient, log D of the compound at pH 7.4 by shake flask method. Format: physicochemical. A digest of the protocol: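 Shake-flask partition: 10 mM DMSO stock added to 1-octanol/pH 7.4 phosphate buffer (1:1, mutually presaturated), mixed 15 min at room temperature, centrifuged 1006g 10 min to split phases. Each phase was sampled, diluted and quantified by LC-MS/MS. Run in duplicate, typical CV ~20%.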

Another series concerns BT-474. As to the kind of experiment: Cytotoxicity against human BT474 cells after 4 days by MTS/cell proliferation assay. Format: functional, cell-based. To be noted: BT-474, 96 h. Put shortly: as §1
The test system of another series is MDA-MB-468. As to the kind of experiment: Cytotoxicity against human MDA-MB-468 cells after 4 days by MTS/cell proliferation assay. Type of series: functional, cell-based. To be noted: MDA-MB-468, 96 h. A digest of the protocol: as §1
A further series deals with NCI-H1975. As to the kind of experiment: Cytotoxicity against human NCI-H1975 cells after 4 days by MTS/cell proliferation assay. Format: functional, cell-based. To be noted: NCI-H1975, 96 h. Put shortly: as §1

The record followed here is ChEMBL document CHEMBL3352144, “Cytotoxic Spliceostatins from Burkholderia sp. and Their Semisynthetic Analogues” (J Nat Prod, 2014).

Consider `COC(=O)C[C@@H]1C[C@@]2(CO2)[C@H](O)[C@@H](/C=C/C(C)=C/C[C@@H]2O[C@H](C)[C@H](NC(=O)/C=C\[C@H](C)OC(C)=O)C[C@@H]2C)O1`, for which the IC50 in series [1] is 1.25 nM; in the series with NCI-N87, 0.78 nM; in the series on BT-474, 0.88 nM. The logD in series [2] came to 2.23.

As for `CC(=O)O[C@@H](C)/C=C\C(=O)N[C@@H]1C[C@H](C)[C@H](C/C=C(C)/C=C/[C@H]2O[C@@H]3CC(=O)O[C@@](CCl)(C3)[C@@H]2O)O[C@@H]1C`, the IC50 (in series [1]; with NCI-N87; in the series with MDA-MB-468) was above 100 nM throughout.

With `CCCNC(=O)C[C@@H]1C[C@@]2(CO2)[C@H](O)[C@@H](/C=C/C(C)=C/C[C@@H]2O[C@H](C)[C@H](NC(=O)/C=C\[C@H](C)OC(C)=O)C[C@@H]2C)O1`, the IC50 in the series with NCI-H1975 came to 0.28 nM; in series [1], 0.29 nM; in the series with NCI-N87 it was 0.64 nM; in the series on MDA-MB-468, 0.11 nM; in the series on BT-474, 0.19 nM. Moreover, in series [2], the logD turned out to be 2.21.

In the series with NCI-H1975, `C=C1C[C@@H](CC(=O)O)O[C@H](/C=C/C(C)=C/C[C@@H]2O[C@H](C)[C@H](NC(=O)/C=C\[C@H](C)OC(C)=O)C[C@@H]2C)[C@H]1O` displayed an IC50 of 950 nM.

On to `CC(=O)O[C@@H](C)/C=C\C(=O)N[C@@H]1C[C@H](C)[C@H](C/C=C(C)/C=C/[C@@H]2C[C@](O)(CCl)C[C@@H](CC(=O)OC[C@@]3(O)[C@H](O)[C@@H](/C=C/C(C)=C/C[C@@H]4O[C@H](C)[C@H](NC(=O)/C=C\[C@H](C)OC(C)=O)C[C@@H]4C)O[C@](C)(O)[C@@H]3O)O2)O[C@@H]1C`, for which the concentration for half-maximal inhibition (IC50) is 3.07 nM in series [1], 1.86 nM in the series on NCI-N87 and 3.82 nM in the series with BT-474.

Consider `CC(=O)O[C@@H](C)/C=C\C(=O)N[C@@H]1C[C@H](C)[C@H](C/C=C(C)/C=C/[C@H]2O[C@H](CC(=O)O)C[C@@]3(CO3)[C@@H]2O)O[C@@H]1C` [THAILANSTATIN A], for which the IC50 in the series on NCI-H1975 worked out at 320 nM; in series [1] it was 161 nM; in the series with NCI-N87 it was 59 nM; in the series on MDA-MB-468, 142 nM; with BT-474, 145 nM. The same molecule came in with a logD in series [2] of -0.658.

On to `CCCNC(=O)C[C@@H]1C[C@@]2(CO2)C[C@@H](/C=C/C(C)=C/C[C@@H]2O[C@H](C)[C@H](NC(=O)/C=C\[C@H](C)OC(C)=O)C[C@@H]2C)O1`, for which the IC50 in the series with NCI-H1975 was 2.4 nM; in the series on NCI-N87, 6 nM; in the series on MDA-MB-468, 1.7 nM; in the series on BT-474, 2.5 nM. Besides, the logD in series [2] worked out at 3.72.

For the molecule `CC(=O)O[C@@H](C)/C=C\C(=O)N[C@@H]1C[C@H](C)[C@H](C/C=C(C)/C=C/[C@@H]2CC(C)=CC(=O)O2)O[C@@H]1C`, the IC50 amounted to 4.16 nM in series [1], 3.67 nM in the series with NCI-N87, 1.56 nM in the series on MDA-MB-468 and 3.72 nM in the series on BT-474.

For `C=C1C[C@@H](CC(=O)O)O[C@H](/C=C/C(C)=C/C[C@@H]2O[C@H](C)[C@H](NC(=O)/C=C\[C@H](C)OC(C)=O)C[C@@H]2C)C1`, the IC50 in the series with NCI-H1975 is 30 nM.

Regarding `CC(=O)O[C@H]1C(=O)[C@@]2(C)[C@H]([C@H](OC(=O)c3ccccc3)[C@]3(O)C[C@H](OC(=O)[C@H](O)[C@@H](NC(=O)c4ccccc4)c4ccccc4)C(C)=C1C3(C)C)[C@]1(OC(C)=O)CO[C@@H]1C[C@@H]2O` [PACLITAXEL], the IC50 was determined as 7.94 nM with NCI-H1975; 6.08 nM in series [1]; 7.53 nM in the series with NCI-N87; 7.17 nM with MDA-MB-468; 8.36 nM in the series on BT-474.

On to `CC(=O)O[C@@H](C)/C=C\C(=O)N[C@@H]1C[C@H](C)[C@H](C/C=C(C)/C=C/[C@H]2O[C@H](CC(=O)O)C[C@@](O)(CCl)[C@@H]2O)O[C@@H]1C` [THAILANSTATIN B], for which the IC50 in the series with NCI-N87, in the series with MDA-MB-468 and in the series with BT-474 was above 100 nM in each case.

Consider `CC(=O)O[C@@H](C)/C=C\C(=O)N[C@@H]1C[C@H](C)[C@H](C/C=C(C)/C=C/[C@@H]2C[C@]3(CO3)C[C@@H](CC(=O)O)O2)O[C@@H]1C`, for which the IC50 with NCI-H1975 turned out to be 3.6 nM; in series [1] it was 9.1 nM; in the series on NCI-N87, 2 nM; in the series on MDA-MB-468, 3.4 nM; with BT-474, 4.8 nM. This molecule also registered a logD in series [2] of 0.077.

`CC(=O)O[C@@H](C)/C=C\C(=O)N[C@@H]1C[C@H](C)[C@H](C/C=C(C)/C=C/[C@@H]2C[C@](O)(CCl)C[C@@H](CC(=O)O)O2)O[C@@H]1C`: the IC50 with NCI-N87 was 0.641 nM; in the series on MDA-MB-468, 1.35 nM; in the series with BT-474, 1.85 nM.

In the case of `CC(=O)O[C@@H](C)/C=C\C(=O)N[C@@H]1C[C@H](C)[C@H](C/C=C(C)/C=C/C(=O)O)O[C@@H]1C`, the half-maximal inhibitory concentration (IC50) (in series [1]; with NCI-N87; in the series on BT-474) was above 100 nM each time.

One may read the IC50 as the concentration at which inhibition is half-maximal. Low readings indicate greater potency, high ones weaker potency. Broadly, the logD is lipophilicity at a set pH, counting ionised and neutral species. A higher logD goes with higher lipophilicity.
